# Publication PMC4827872 (Chemical research in toxicology, 2015)
# Where two headings read alike, the source gives them in different places. Where a SMILES comes first, the peptide text is derived from it. The star is where a group is joined. Cbz = O=C(OCc1ccccc1)*
# B1: DIO2 (Homo sapiens) (protein)
# chain: MGILSVDLLITLQILPVFFSNCLFLALYDSVILLKHVVLLLSRSKSTRGEWRRMLTSEGLRCVWKSFLLDAYKQVKLGEDAPNSSVVHVSSTEGGDNSGNGTQEKIAEGATCHLLDFASPERPLVVNFGSATUPPFTSQLPAFRKLVEEFSSVADFLLVYIDEAHPSDGWAIPGDSSLSFEVKKHQNQEDRCAAAQQLLERFSLPPQCRVVADRMDNNANIAYGVAFERVCIVQRQKIAYLGGKGPFSYNLQEVRHWLEKNFSKRUKKTRLAG
# How the values were obtained:
# [1] = biological target: T1, DIO2 (Homo sapiens, UniProt Q92813); assay: DIO2 activity in H4 glioma cells exposed to PBDEs/OH-BDEs; type: cell-based; conditions: for Significant DIO2 Effects in H4 Cells (%Ctrl): at the lowest dose that significantly decreased DIO2 activity; for decrease in DIO2 activity with MG132 coexposure: plus 10 µM MG132
# T1 sequence (Q92813 1-273): B1 chain
# [2] = human serum, cited from earlier work
# [3] = test system: cultured cells; assay: Cell viability; type: cell-based; conditions: for decrease in viability: 5 µM, 24 h exposure; for significant effects on viability: any doses less than 7.5 µM, 24 h
# [4] = test system: cultured cells; assay: Cell membrane damage; type: cell-based; conditions: 24 h; for membrane damage vs control: doses less than 50 µM; for significant effects on membrane damage: any doses less than 7.5 µM
# Outline: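 Cells in 96-well plates, switched to serum-free A-DMEM with 30 nM selenium 24 h beforehand, then exposed 24 h to test compound added from 1,000× DMSO stocks (final DMSO 0.1%). Membrane damage was read as glucose-6-phosphate dehydrogenase activity released into the medium. Values were normalized to well DNA content and to DMSO vehicle controls.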
# [5] = test system: DIO2 mRNA; assay: DIO2 mRNA expression; type: cell-based, human; conditions: 6 h; for DIO2 mRNA expression level vs control: 3 doses
# [6] = biological target: T1, DIO2; assay: In vitro DIO2 kinetics and inhibition in microsomal preparations of H4 cells; type: biochemical; conditions: for concentrations at which DIO2 activity was inhibited / Vmax of DIO2 with inhibitor added: H4 microsomes; for concentrations at which DIO2 activity was inhibited: 2 nM T4
# [7] = biological target: T1, DIO2; assay: DIO2 activity in primary human astrocyte cells exposed to test compounds; type: cell-based
# Outline: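 Primary human astrocytes were grown on gelatin-coated dishes, moved to serum-free A-DMEM (30 nM selenium) 24 h before use, and induced with 10 µM forskolin. Exposure was 6 h (0.1% DMSO), with 100 nM rT3 as positive control. Microsomes (100,000×g, 60 min) were incubated 75 min at 37°C with DTT/EDTA/glycerol buffer. Net T3 was measured by LC/MS/MS (fmol min−1 mg protein−1) and expressed as % vehicle control; n=8 from 2 experiments.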
# [8] = Biotransformation assay in cultured cells; type: in vitro ADME, human; conditions: cells exposed for up to 48 h; 1 µM
# [9] = substrate: NC(Cc1cc(I)c(Oc2cc(I)c(O)c(I)c2)c(I)c1)C(=O)O; assay: In vitro DIO2 kinetics and inhibition in microsomal preparations of H4 cells; type: biochemical, human; conditions: other: H4 microsomal fraction; T4 as substrate; no inhibitor; 37.0 °C
# [10] = H4 cells, 5,000 nM, 6 h exposure
# [11] = H4 glioma cells, doses of approximately 1–5 µM (abstract)
# [12] = calculated assuming serum lipid 6.36 mg mL−1, ref 53
# [13] = geometric mean or median, ref 53
# [14] = H4 cells, 500 nM, 6 h, relative to MG132 control
# [15] = Homo sapiens, read-out: DIO2 mRNA expression ratio relative to the control value of 1.0
# [16] = geometric mean or median, ref 5
# [17] = geometric mean or median, ref 43
# [18] = geometric mean or median, ref 52
# [19] = calculated assuming serum lipid 6.36 mg mL−1, ref 36
# [20] = calculated assuming serum lipid 6.36 mg mL−1, ref 5
# [21] = calculated assuming serum lipid 6.36 mg mL−1, ref 43
# [22] = calculated assuming serum lipid 6.36 mg mL−1, ref 52
molecule,measurement,setting,value
Oc1c(Br)ccc(Oc2ccc(Br)cc2Br)c1Br [3-OH-BDE-47],lowest dose that significantly decreased DIO2 activity,[1]; H4 cells,"~1,000 nM"
same,decrease in DIO2 activity,"[1]; H4 cells, 1,000 nM, 1 h exposure",71.1 ± 13.7%
same,decrease in DIO2 activity,"[1]; H4 cells, 1,000 nM, 6 h exposure",52.1 ± 8.5%
same,decrease in DIO2 activity,"[1]; H4 cells, 1,000 nM, 12 h exposure",not significantly different from control
same,decrease in DIO2 activity,[1]; [10],68.2 ± 13.9%
same,decrease in DIO2 activity,[1]; [11],45–80%
same,Significant DIO2 Effects in H4 Cells (%Ctrl),[1],71.1%
same,Average Serum Concentration,[2]; [12],0.020 nM
same,Average Serum Concentration,[2]; [13],1.6 ng/g lipid
same,decrease in viability,[3],31.7 ± 7.8%
same,membrane damage vs control,[4],not significantly different from control
same,DIO2 mRNA expression level vs control,[5]; H4 cells,not significantly different from control
same,concentrations at which DIO2 activity was inhibited,[6],> 1 µM
same,Ki,"[6]; read-out: Ki for DIO2, calculated from IC50, measured T4 concentration and Km",1.6 µM
Oc1cc(Oc2cc(Br)c(Br)cc2Br)c(Br)cc1Br [5’-OH-BDE-99],inhibition at 1 µM,"[1]; 6 h, read-out: decrease in DIO2 activity, H4 cells, 1,000 nM, 6 h exposure",57.4 ± 1.2%
same,inhibition at 5 µM,"[1]; 6 h, read-out: decrease in DIO2 activity, H4 cells, 5,000 nM, 6 h exposure",63.6 ± 2%
same,inhibition at 1 µM,"[1]; 12 h, read-out: decrease in DIO2 activity, H4 cells, 1,000 nM, 12 h exposure",55.7 ± 5.4%
same,lowest dose that significantly decreased DIO2 activity,[1]; H4 cells,"~1,000 nM"
same,decrease in DIO2 activity with MG132 coexposure,[1]; [14],37.0 ± 2.6%
same,decrease in DIO2 activity,[1]; [11],45–80%
same,Significant DIO2 Effects in H4 Cells (%Ctrl),[1],57.4%
same,Average Serum Concentration,[2]; [13],22 ng/g lipid
same,significant effects on viability,[3],not detected
same,significant effects on membrane damage,[4],not detected
same,mrna remaining at 5 µM,[5]; [15],64 ± 12%
same,IC50,[6],16.6 ± 1.1 µM
same,Ki,[6],7.11 µM
same,concentrations at which DIO2 activity was inhibited,[6],> 1 µM
same,Vmax of DIO2 with inhibitor added,[6]; 15 µM 5’-OH-BDE-99 added,47.2 ± 8.0 fmol min^−1 mg protein^−1
"N[C@@H](Cc1ccc(Oc2cc(I)c(O)c(I)c2)c(I)c1)C(=O)O [rT3, 3,3’,5’ Triiodothyronine, reference compound]",decrease in DIO2 activity,"[1]; H4 cells, 100 nM, 6 h, no inhibitor coexposure (Figure 8)",55.9% ± 3.6
same,decrease in DIO2 activity with MG132 coexposure,"[1]; H4 cells, 100 nM, 6 h",25.8 ± 2.3%
same,decrease in DIO2 activity,"[7]; primary human astrocytes, 100 nM, 6 h, positive control",49.4 ± 4.1%
Brc1ccc(Oc2cc(Br)c(Br)cc2Br)c(Br)c1 [BDE-99],inhibition at 0.5 µM,"[1]; 6 h, read-out: decrease in DIO2 activity, H4 cells, 500 nM, 6 h exposure",82.9 ± 6.7%
same,inhibition at 2.5 µM,"[1]; 6 h, read-out: decrease in DIO2 activity, H4 cells, 2,500 nM, 6 h exposure",80.8 ± 4.7%
same,inhibition at 0.5 µM,"[1]; 12 h, read-out: decrease in DIO2 activity, H4 cells, 500 nM, 12 h exposure",64.6 ± 2.8%
same,decrease in DIO2 activity with MG132 coexposure,[1]; [14],45.5 ± 3.8%
same,decrease in DIO2 activity,"[1]; H4 cells, doses of 500 nM or greater (abstract)",up to 80%
same,Significant DIO2 Effects in H4 Cells (%Ctrl),[1],82.9%
same,decrease in DIO2 activity,"[1]; both cell types (primary astrocytes and H4 glioma), exposure for a few hours",approximately 50%
same,Average Serum Concentration,[2]; [16],6.39 ng/g lipid
same,Average Serum Concentration,[2]; [17],3.0 ng/g lipid
same,Average Serum Concentration,[2]; [18],26.1 ng/g lipid
same,Maximum Serum Concentration,[2]; ref 5,225 ng/g lipid
same,Maximum Serum Concentration,[2]; ref 43,33 ng/g lipid
same,Maximum Serum Concentration,[2]; ref 52,"1,200 ng/g lipid"
same,inhibition at 0.5 µM,"[7]; 6 h, read-out: decrease in DIO2 activity",51.8 ± 8.6%
same,decrease in DIO2 activity,"[7]; primary astrocyte cells, doses of 500 nM or greater (abstract)",50%
same,significant effects on viability,[3],not detected
same,significant effects on membrane damage,[4],not detected
same,mrna remaining at 0.5 µM,[5]; [15],63 ± 6%
same,mrna remaining at 2.5 µM,[5]; [15],59 ± 10%
same,metabolites formed in cells or cell culture media,[8],Neither OH-BDEs nor debrominated PBDE metabolites were detected
same,Ki,[6],33.3 µM
same,concentrations at which DIO2 activity was inhibited,[6],> 1 µM
same,Vmax of DIO2 with inhibitor added,[6]; 20 µM BDE-99 added,50.6 ± 5.6 fmol min^−1 mg protein^−1
same,inhibition at 90 µM,[6]; read-out: maximum inhibition of DIO2,45%
"CC(C)C[C@@H](C=O)NC(=O)[C@H](CC(C)C)NC(=O)[C@H](CC(C)C)NC(=O)OCc1ccccc1 [MG132, reference compound] (Cbz-Leu-Leu-Leu-aldehyde)",increase in basal DIO2 activity,"[1]; H4 cells, 10 µM",73.5 ± 17.9%
Oc1cc(Br)cc(Br)c1Oc1ccc(Br)cc1Br [6-OH-BDE-47],lowest dose that significantly decreased DIO2 activity,[1]; H4 cells,"5,000 nM"
same,decrease in DIO2 activity,[1]; [10],57.1 ± 11.4%
same,decrease in DIO2 activity,[1]; [11],45–80%
same,Significant DIO2 Effects in H4 Cells (%Ctrl),[1],57.1%
same,Average Serum Concentration,[2]; [19],0.0022 nM
same,Maximum Serum Concentration,[2]; [19],0.137 nM
same,Average Serum Concentration,[2]; [12],0.13 nM
same,Average Serum Concentration,"[2]; geometric mean or median, ref 36",0.17 ng/g lipid
same,Average Serum Concentration,[2]; [13],9.9 ng/g lipid
same,Average Serum Concentration,"[2]; geometric mean or median, ref 54",0.0131 nM
same,Maximum Serum Concentration,[2]; ref 36,10.8 ng/g lipid
same,Maximum Serum Concentration,[2]; ref 54,0.336 nM
same,decrease in viability,[3],32.0 ± 8.2%
same,membrane damage vs control,[4],not significantly different from control
same,DIO2 mRNA expression ratio relative to the control value of 1.0,"[5]; H4 cells, 5,000 nM, normalized to RPL13A",0.59 ± 0.08
Brc1ccc(Oc2ccc(Br)cc2Br)c(Br)c1 [BDE-47],effect on DIO2 activity,"[1]; H4 cells, any of the exposure concentrations, 6 h exposure",did not significantly alter
same,Significant DIO2 Effects in H4 Cells (%Ctrl),[1],None
same,Average Serum Concentration,[2]; [20],0.305 nM
same,Maximum Serum Concentration,[2]; [20],4.58 nM
same,Average Serum Concentration,[2]; [21],1.01 nM
same,Maximum Serum Concentration,[2]; [21],1.94 nM
same,Average Serum Concentration,[2]; [22],1.02 nM
same,Maximum Serum Concentration,[2]; [22],60.7 nM
same,Average Serum Concentration,[2]; [16],23.3 ng/g lipid
same,Average Serum Concentration,[2]; [17],77 ng/g lipid
same,Average Serum Concentration,[2]; [18],77.8 ng/g lipid
same,Maximum Serum Concentration,[2]; ref 5,350 ng/g lipid
same,Maximum Serum Concentration,[2]; ref 43,148 ng/g lipid
same,Maximum Serum Concentration,[2]; ref 52,"4,640 ng/g lipid"
same,significant effects on viability,[3],not detected
same,significant effects on membrane damage,[4],not detected
same,DIO2 mRNA expression level vs control,[5]; H4 cells,not significantly different from control
B1,Km,[9],3.49 ± 0.94 nM
same,Vmax,[9],47.5 ± 2.9 fmol min^−1 mg protein^−1
